Experimental data published in ChEMBL document CHEMBL3228029, “Blood glucose lowering sulfonamides with asymmetric carbon atoms. 3. Related N-substituted carbamoylbenzoic acids” (J Med Chem, 1979).
The source made the active and inactive calls. No cut-off for these calls is given here.

Columns and labels:
Rattus norvegicus [1] = test: Hypoglycemic activity in iv dosed rat measured after 1 hr by GOD-Perid method; format: functional
Method in brief: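 Fed female rats received the compound iv as its Na salt in 0.9% saline at four doses. Blood was sampled 1 h post-injection and glucose measured enzymatically (GOD-Perid). Changes were expressed as percent of the control group, and linear dose-response curves were fitted. ED50 is the dose for 50% reduction of the mean control value, with 95% confidence limits.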

Rattus norvegicus [2] = test: Hypoglycemic activity in rat at 0.16 to 2.5 mg/kg, iv measured after 3 hrs by GOD-Perid method; format: functional, organism-based
Method in brief: (§1)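 Female rats in the fed state were injected iv with the Na salt dissolved in 0.9% saline at four graded doses. Blood samples were taken at 1 and 3 h, and glucose was determined enzymatically by the GOD-Perid method. Effects were expressed relative to the control group (percent control value).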

Rattus norvegicus [3] = test: Hypoglycemic activity in rat at 9.6 to 150 mg/kg, iv measured after 3 hrs by GOD-Perid method; format: functional, organism-based; method in brief: as §1
Rattus norvegicus [4] = test: Hypoglycemic activity in rat at 40 to 937.5 mg/kg, iv measured after 3 hrs by GOD-Perid method; format: functional, organism-based; method in brief: as §1
Rattus norvegicus [5] = test: Toxicity in rat assessed as suvival at 937.5 mg/kg, iv; format: organism-based; parameters: dose 937.5 mg/kg, route intravenous; conditions: in vivo
Method in brief: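 Survival was recorded in fed female rats after iv injection of the Na salt in 0.9% saline as the top dose of a four-dose series. Blood glucose was sampled at 1 and 3 h.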

Rattus norvegicus [6] = test: Hypoglycemic activity in rat at 0.0064 to 0.1 mg/kg, iv measured after 3 hrs by GOD-Perid method; format: functional, organism-based; method in brief: as §1
Rattus norvegicus [7] = test: Hypoglycemic activity in rat at 20 to 375 mg/kg, iv measured after 3 hrs by GOD-Perid method; format: functional, organism-based; method in brief: as §1

SMILES: COc1ccc(F)cc1[C@@H](C)NC(=O)Cc1ccc(S(=O)(=O)Nc2ncc(CC(C)C)cn2)cc1
- ED50 (Rattus norvegicus [1]): 0.81 mg/kg
- Activity (Rattus norvegicus [2]): inactive

SMILES: COCCOc1cnc(NS(=O)(=O)c2ccccc2)nc1 [GLYMIDINE]
- ED50 (Rattus norvegicus [1]): 69.7 mg/kg
- Activity (Rattus norvegicus [3]): inactive

SMILES: COc1ccc(F)cc1[C@@H](C)NC(=O)Cc1ccc(C(=O)O)cc1
- ED50 (Rattus norvegicus [1]): 1180 mg/kg
- Activity (Rattus norvegicus [4]): inactive
- Activity (Rattus norvegicus [5]): Toxic

SMILES: COc1ccc(F)cc1[C@H](C)NC(=O)Cc1ccc(S(=O)(=O)Nc2ncc(CC(C)C)cn2)cc1 [GLIFLUMIDE]
- ED50 (Rattus norvegicus [1]): 0.02 mg/kg
- Activity (Rattus norvegicus [6]): inactive

SMILES: COc1ccc(F)cc1[C@H](C)NC(=O)Cc1ccc(C(=O)O)cc1
- ED50 (Rattus norvegicus [1]): 63.9 mg/kg
- Activity (Rattus norvegicus [7]): inactive
